The IC50 is the concentration needed to halve the response being measured.

Experimental findings from ChEMBL document CHEMBL5030510, “Designed β-Hairpins Inhibit LDH5 Oligomerization and Enzymatic Activity” (J Med Chem, 2021) are described below.

For test [1], the target named is T1, L-lactate dehydrogenase A chain (Homo sapiens, UniProt P00338). In words: Binding affinity to recombinant full length N-terminal His-tagged human LDHA expressed in Escherichia coli assessed as reduction in fluorecence polarization measured after 2 hrs by Alexa Fluor 488 based fluorescence polarization assay. In a few lines: (§1)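 Competition FP: LDH5 held 2 min in 0.1 M glycine pH 2.5, then inhibitor added at the reassociation step with Alexa488-labeled cGm peptide (final 12 nM) in 0.25 M phosphate pH 7.6, 1 mM EDTA, with 152.5 nM LDH5. Incubated 2 h at room temperature. FP read at ex 485/em 520 nm. 100% set by probe plus LDH5 alone.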
(In general: Polarisation of emitted light reports the rotation of a fluorescent probe.)

Test [2] has as its target T1, L-lactate dehydrogenase A chain. Briefly: Binding affinity to recombinant full length N-terminal His-tagged human LDHA expressed in Escherichia coli at 12 nM measured after 2 hrs by Alexa Fluor 488 based fluorescence polarization assay relative to control. In a few lines: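 Direct binding FP: LDH5 two-fold serial dilution from 3.375 µM in 0.01 M phosphate pH 7.4, 1 mM EDTA. Held 2 min in glycine pH 2.5, then labeled peptide added (final 12 nM) in 0.25 M phosphate pH 7.6, 1 mM EDTA. Incubated 2 h at RT. FP read at ex 485/em 520 nm. Saturation signal fitted by non-linear regression and set as 100% binding.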

For test [3] the target is unchanged. In words: Binding affinity to recombinant full length N-terminal His-tagged human LDHA expressed in Escherichia coli at up to 100 uM measured after 2 hrs by Alexa Fluor 488 based fluorescence polarization assay. The note with it: dose microM <=100, time 2.0 hrs. In a few lines: as §1
For test [4] the target is unchanged. Briefly: Binding affinity to recombinant full length N-terminal His-tagged human LDHA expressed in Escherichia coli assessed as reduction in fluorecence polarization at up to 10000 nM measured after 2 hrs by Alexa Fluor 488 based fluorescence polarization assay. The note with it: dose nM <=10000, time 2.0 hrs. In a few lines:
as §1

Test [5] has the same target. In words: Inhibition of recombinant full length N-terminal His-tagged human LDHA oligomerization expressed in Escherichia coli at 150 uM at pH 2.5 to 7.4 measured after 2 hrs by SDS-PAGE analysis. In a few lines: (§2)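 Oligomer state: LDHA (1.3 µM) acidified 2 min with 0.1 M glycine pH 2.5, then peptide added in 0.25 M phosphate pH 7.6, 1 mM EDTA, for 2 h at RT. Cross-linked with glutaraldehyde (5% stock), heated 3 min at 85 °C in LDS buffer, and run on 4–12% Bis-Tris gel in MES buffer.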

The target is the same in test [6]. In words: Inhibition of recombinant full length N-terminal His-tagged human LDHA expressed in Escherichia coli using pyruvate as substrate and NADH as cofactor incubated for 2 hrs by fluorescence assay. In a few lines: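 Reassociation activity assay: 900 nM LDHA stock in phosphate pH 7.4/EDTA/0.05% BSA, acidified 2 min with glycine pH 2.5/BSA. Peptide added in 0.25 M phosphate pH 7.6 and incubated 2 h at RT. Aliquot diluted, then pyruvate (3 mM final) and NADH (0.3 mM final) added. IC50 from dose-response fit.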

Test [7] has the same target. Briefly: Inhibition of recombinant full length N-terminal His-tagged human LDHA oligomerization expressed in Escherichia coli at 90 to 150 uM at pH 2.5 to 7.4 measured after 2 hrs by SDS-PAGE analysis. The note with it: dose 90-150 µM. In a few lines: as §2

SMILES strings stand for the structures. Active and inactive are the calls of the source. The calls are words filed in the database; no cut-off is given here. Where a SMILES comes first, the peptide text is derived from it. Bridges are numbered along the chain shown (N, C = ends).

As for `CC(C)C[C@@H]1NC(=O)[C@H](CCCNC(=N)N)NC(=O)[C@H](CCCNC(=N)N)NC(=O)[C@@H](NC(=O)[C@@H](N)CCCCN)CSSC[C@@H](C(=O)N[C@@H](CCCNC(=N)N)C(=O)NCC(=O)N[C@@H](CCCNC(=N)N)C(=O)O)NC(=O)[C@H](Cc2ccc(O)cc2)NC(=O)[C@H]([C@@H](C)O)NC(=O)[C@H](C(C)C)NC(=O)[C@@H]2CSSC[C@H](NC1=O)C(=O)N[C@@H](Cc1ccc(O)cc1)C(=O)N[C@@H](CCCNC(=N)N)C(=O)N[C@@H](CCC(N)=O)C(=O)N[C@@H](CCCNC(=N)N)C(=O)N2` (H-KCRRLCYRQRCVTYCRGR-OH; disulfide 2-15, 6-11), the Activity entry in test [1] was “Dose-Dependent Effect”; in test [2], 50%. Also, the result in test [3] was Active.
As for `O=C1N[C@](c2ccc(N3CCOCC3)cc2)(c2ccsc2)CC(O)=C1Sc1ccccc1Cl`, the outcome in test [4] was inactive. Further, the inhibition result in test [5] is “inactive”.
As to `CC(C)C[C@@H]1NC(=O)[C@H](CCCNC(=N)N)NC(=O)[C@H](CCCNC(=N)N)NC(=O)[C@@H](NC(=O)CN)CSSC[C@@H](C(=O)N[C@@H](CCCNC(=N)N)C(=O)NCC(=O)N[C@@H](CCCNC(=N)N)C(=O)O)NC(=O)[C@H](C(C)C)NC(=O)[C@H]([C@@H](C)O)NC(=O)[C@H](Cc2ccccc2)NC(=O)[C@@H]2CSSC[C@H](NC1=O)C(=O)N[C@@H](Cc1ccc(O)cc1)C(=O)N[C@@H](CCCNC(=N)N)C(=O)N[C@@H](Cc1ccccc1)C(=O)N[C@@H](Cc1c[nH]c3ccccc13)C(=O)N2` (H-GCRRLCYRFWCFTVCRGR-OH; disulfide 2-15, 6-11), the IC50 in test [6] is 2.5 µM. Also, the inhibition result in test [5] and in test [7] was “Active” each time. Also, the Activity result in test [1] was “Dose-Dependent Effect”.
